This assay is described as follows: S. cerevisiae growth inhibition, turbidity – wild-type and eIF2Bepsilon R284H mutant, A595, cytotoxicity control for eIF2B function restoration project, primary screen (AID 685).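 Also: 0% = untreated cell controls and 100% = YPD media blanks without cells.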 Particulars: 16 h, stronger effect = higher value, screened at 25 µM (by protocol). The gist of the method:
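System – wild-type and eIF2Bepsilon-R284H mutant S. cerevisiae, screened separately · Measured by – absorbance at 595 nm (turbidity) · Timing – 16 h compound exposure during growth at 30 °C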

The mark [1] stands for this setting: S. cerevisiae eIF2Bepsilon-R284H mutant growth.

The whole screen tested about 30,000 compounds, of which about 80 (0.3%) were called active.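 The calls were made as follows: active = mutant and wild-type yeast strains alike exhibit over 30% growth inhibition; inconclusive = a strain exceeds 50% while the second remains under 30%; inactive = the rest.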 This excerpt belongs to a sample that is enriched for actives.

Turning to `CC(C)(C)n1nnnc1C(c1ccc(F)cc1)N1CCN(Cc2ccc3c(c2)OCO3)CC1` (stereo not given), the growth inhibition under setting [1] was -18.2% and the growth inhibition (S. cerevisiae wild-type growth) was 15% (inactive).
For the compound `CC(=O)c1cccc(NC(=O)Nc2ccc(C)cc2)c1`, the growth inhibition under setting [1] is 12.5% and the growth inhibition (S. cerevisiae wild-type growth) was -4.69% (inactive).
For `COC(=O)c1c(C)c(C)nc(N)c1C#N` the same measures were -9.52% and -10.8% (inactive).
For `CCn1nccc1C(=O)Nc1ccc(Cl)c(Cl)c1` the same measures were -8.33% and 12.8% (inactive).
For `CCC1CCCCN1CCCNC(=O)C1CCC(Cn2c(=O)[nH]c3ccccc3c2=O)CC1` (stereo not given) the same measures were 15.6% and 10% (inactive).
On to `COc1ccc(OCC(=O)N2CCOCC2)cc1`, for which the growth inhibition under setting [1] was found to be 17.9% and the growth inhibition (S. cerevisiae wild-type growth) is 15.5% (inactive).
For `O=C(O)CCC(=O)NCc1ccc(C(=O)O)cc1` the same measures were 16.7% and 9.62% (inactive).
As to `CCOc1ccc(NC(=O)CCS(=O)(=O)c2ccc3c(c2)CCCN3C(=O)CC)cc1`, the growth inhibition by setting is: under setting [1], 13.5%; (S. cerevisiae wild-type growth) 10.8% (inactive).
For `COC(=O)COc1ccc(S(=O)(=O)N2CCOCC2)cc1` the same measures were 0% and -24.2% (inactive).
For `CCOCCCNC(=O)C(NC(=O)CNC(=O)c1ccccc1)c1ccc(C)cc1` (stereo not given) the same measures were 0% and 1.25% (inactive).
For `CCN(CC)S(=O)(=O)c1ccc2c3c(cccc13)C(=O)S2`, in that order: -4.76% and 16.2% (inactive).
On to `CCCCc1nnc(NC(=O)CSc2nc(C)cc(=O)[nH]2)s1`, for which the growth inhibition is, setting by setting: under setting [1], 20%; (S. cerevisiae wild-type growth) 14.6% (inactive).
In the case of `CC(C)(C)C(=O)Cn1c(NCCO)nc2ccccc21`, the growth inhibition is, setting by setting: under setting [1], -6.25%; (S. cerevisiae wild-type growth) 21% (inactive).
Turning to `Cc1cc(C)c2nc(NC(=O)C3CCCO3)sc2c1` (stereo not given), the growth inhibition was 28.2% under setting [1] and 10.3% (inactive) (S. cerevisiae wild-type growth).
On to `CCOC(=O)C1=C(CSc2nccn2C)NC(=O)NC1c1ccc(OC)cc1` (stereo not given), for which the growth inhibition under setting [1] is 5.26% and the growth inhibition (S. cerevisiae wild-type growth) was 17.1% (inactive).
For the compound `O=C(CSCc1ccccc1)N1CCc2ccccc21`, the growth inhibition was 9.38% under setting [1] and 14.7% (inactive) (S. cerevisiae wild-type growth).
In the case of `COc1ccc(N2CCN(C(=O)CCc3nc(-c4ccc(C)cc4)no3)CC2)cc1`, the growth inhibition is 5% under setting [1] and 10% (inactive) (S. cerevisiae wild-type growth).
For `CC(C)Oc1ccc(Oc2ccc(C(F)(F)F)cn2)cc1` the same measures were 7.69% and 6% (inactive).
With `Cc1ccc(-c2noc(CSc3nnc(-c4ccncc4)n3-c3ccc(F)cc3)n2)cc1`, the growth inhibition was 11.6% under setting [1] and 17.6% (inactive) (S. cerevisiae wild-type growth).
Consider `CCOCCOCCC(C(=O)O)P(=O)(c1ccccc1)c1ccccc1` (stereo not given), for which the growth inhibition runs as follows: under setting [1], 16.7%; (S. cerevisiae wild-type growth) 13.8% (inactive).
For `CCn1cc(C(=O)NCC2CCCO2)c(=O)c2cc(S(=O)(=O)N3CCCCC3)ccc21` (stereo not given), in that order: -11.1% and 6.79% (inactive).
For `CCc1ccc(NC(=O)CN2C(=O)CSC2=O)cc1`, in that order: -8.82% and 5% (inactive).
For `O=C(c1ccc(Cl)c(Cl)c1)N1CCCC1`, the growth inhibition reads like this: under setting [1], 8.89%; (S. cerevisiae wild-type growth) 28.3% (inactive).
Regarding `N/C(=N\OC(=O)Nc1ccc(Cl)c(Cl)c1)c1ncc(C(F)(F)F)cc1Cl`, the growth inhibition under setting [1] worked out at 30.3% and the growth inhibition (S. cerevisiae wild-type growth) was 35.2% (active).
For `CC/S(CC1CC1(Cl)Cl)=N\S(=O)(=O)c1ccc(C)cc1` (stereo not given) the same measures were 25.5% and 20.7% (inactive).
For `CCOc1ccc(-c2nc(C)sc2CC(=O)O)cc1`, the growth inhibition is 14.9% under setting [1] and 16.7% (inactive) (S. cerevisiae wild-type growth).
Turning to `CC1CC2=C(CC1/C=N/NC(N)=S)C(C)(C)CCC2` (stereo not given), the growth inhibition was 41.9% under setting [1] and 30% (active) (S. cerevisiae wild-type growth).
Take `COc1ccc(-c2cc(C)nc3nc(N)nn23)cc1`: the growth inhibition is, setting by setting: under setting [1], 13.3%; (S. cerevisiae wild-type growth) 1.72% (inactive).
With `Cn1c(Cn2nnc3ccccc32)nnc1SCC(=O)c1ccccc1F`, the growth inhibition is, setting by setting: under setting [1], 16.2%; (S. cerevisiae wild-type growth) 4.07% (inactive).
For `COc1ccc(O)c(C(=O)c2cnc3onc(C(C)C)c3c2)c1`, in that order: -10.5% and 8.18% (inactive).
For `O=C(Nc1ccccc1-c1nnn(CC(=O)N2CCCc3ccccc32)n1)c1cccc(Cl)c1` the same measures were 4.35% and -12.9% (inactive).
For `COc1cc(C)c(C(C)C)cc1S(=O)(=O)n1ccnc1`, in that order: -20% and -17% (inactive).
As for `CCOC(=O)c1ccc2c(c1)nc(SCC(=O)NC(C)C)n2CC`, the growth inhibition by setting is: under setting [1], 7.69%; (S. cerevisiae wild-type growth) 3.45% (inactive).
In the case of `CC(C)(CNC(=O)c1cc(=O)[nH]c2ccccc12)N1CCOCC1`, the growth inhibition by setting is: under setting [1], -23.8%; (S. cerevisiae wild-type growth) -1.08% (inactive).
For `CCN(CC)CCn1c(=S)[nH]c2ncccc2c1=O`, the growth inhibition is 5.13% under setting [1] and 11.5% (inactive) (S. cerevisiae wild-type growth).
For `Cc1ccc(S(=O)(=O)Oc2ccc(/C=N/NC(=O)c3c(Cl)cnn3C)cc2)cc1`, in that order: 0% and 11.2% (inactive).
For `CS(=O)(=O)N1CCN(c2cccc(Cl)n2)CC1`, in that order: 18.9% and -6.15% (inactive).
For `COC(=O)c1cc(NC(=O)CC2C(=O)NCCN2C(=O)c2ccc(F)cc2)cc(C(=O)OC)c1` (stereo not given) the same measures were 14.3% and 3.33% (inactive).
For the compound `O=C1CC(Sc2ncn[nH]2)C(=O)N1c1ccccc1` (stereo not given), the growth inhibition is 56.8% under setting [1] and 43.7% (active) (S. cerevisiae wild-type growth).
For `Cc1ccc(S(=O)(=O)N2CCN(S(=O)(=O)N3CCOCC3)CC2)cc1` the same measures were -11.9% and 10.3% (inactive).
For `O=c1c2ccccc2nc(CSc2nnnn2-c2ccccc2)n1-c1ccccc1` the same measures were -14.8% and -3.81% (inactive).
For `Cc1[nH][nH]c(=O)c1N=Nc1ccccc1`, in that order: 8.33% and 25.8% (inactive).
In the case of `O=C(c1ccc(CN2CCOCC2)cc1)N1CCN(c2ccccc2F)CC1`, the growth inhibition under setting [1] came to 8.33% and the growth inhibition (S. cerevisiae wild-type growth) was 11.9% (inactive).
For `O=C(CCC(=O)OCC(F)(F)C(F)F)NCc1ccccc1` the same measures were 8.11% and 2.5% (inactive).
`O=C(NC(=O)c1ccccc1)NC(=O)c1ccccc1`: the growth inhibition is, setting by setting: under setting [1], 5.26%; (S. cerevisiae wild-type growth) 12.5% (inactive).
For `Cc1ccc(-c2cc(C(=O)NCC3CCCO3)c3ccccc3n2)o1` (stereo not given) the same measures were -6.45% and 6.79% (inactive).
For `Cc1cc(C)n(-c2ccc(Cl)c(C(=O)O)n2)n1` the same measures were -10% and 22.7% (inactive).
In the case of `C=CCn1c(SCc2c(C(=O)OC)sc(N)c2C(=O)OC)nnc1-c1ccc(Cl)cc1`, the growth inhibition runs as follows: under setting [1], 6.98%; (S. cerevisiae wild-type growth) -10.3% (inactive).
For `CCN1CCCC1Cn1cnc2c([nH]c3cc(OC)ccc32)c1=O` (stereo not given), the growth inhibition was 8.7% under setting [1] and 10% (inactive) (S. cerevisiae wild-type growth).
Regarding `CCOc1cc(N2CCOCC2)c(OCC)cc1NC(=O)COC(=O)[C@H](Cc1c[nH]c2ccccc12)NC(C)=O`, the growth inhibition is, setting by setting: under setting [1], 6.98%; (S. cerevisiae wild-type growth) 26.6% (inactive).
On to `CCCCN1C(=O)/C(=C2/C=CC=CN2C)SC1=S`, for which the growth inhibition was 18.9% under setting [1] and 21.5% (inactive) (S. cerevisiae wild-type growth).
As to `Cc1cccc(N(CC(=O)N2CCOCC2)S(C)(=O)=O)c1`, the growth inhibition is, setting by setting: under setting [1], -23.8%; (S. cerevisiae wild-type growth) 4.83% (inactive).
In the case of `COc1cc2c(cc1OC)C(C(C)C)=NC(C)(C)C2`, the growth inhibition is 3.13% under setting [1] and 7.59% (inactive) (S. cerevisiae wild-type growth).
For `Cc1ccc(S(=O)(=O)N(C)C2(C)CCS(=O)(=O)C2)cc1` (stereo not given), the growth inhibition runs as follows: under setting [1], 5%; (S. cerevisiae wild-type growth) -6.15% (inactive).
Regarding `Cc1ccc(-c2csc(NC(=O)Cc3cccs3)n2)cc1C`, the growth inhibition was 0% under setting [1] and 33.1% (inactive) (S. cerevisiae wild-type growth).

The record behind these values is PubChem BioAssay AID685 (PCMD, 2007).
